The source made the active and inactive calls. No cut-off for these calls is given here.
Key:
[1] = system: Hepatitis C virus; test: Antiviral activity against HCV genotype 1b infected in human HuH5.2 cells with persistent I389luc-ubi-neo/NS3-3'/5.1 replicon after 72 hrs by luciferase reporter gene assay; assay type: functional, cell-based, Hepacivirus hominis; settings: Huh-5-2, 72 h
In short: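 Huh 5-2 cells carrying the genotype 1b I389luc-ubi-neo/NS3-3'/5.1 replicon were seeded at 6 500 cells/well in Geneticin-free DMEM/10% FCS and left overnight. Compounds from DMSO stocks were added in a four-step 1-to-5 series for the first screen or an eight-step 1-to-2 series for dose-response curves, then 72 h at 37 °C. Luciferase luminescence after lysis, as % of untreated controls, gave EC50; mean of ≥2 experiments.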

[2] = Selectivity index, ratio of CC50 for human HuH5.2 cells to EC50 for HCV genotype 1b infected in human HuH5.2 cells with persistent I389luc-ubi-neo/NS3-3'/5.1 replicon
[3] = Inhibition of HCV NS3 helicase DNA unwinding activity using fluorescent DNA substrate by molecular beacon assay; parameters: species or system Hepacivirus hominis
In short: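 Molecular beacon unwinding reaction: 25 mM MOPS pH 6.5, 1.25 mM MgCl2, 5% DMSO, 5 µg/ml BSA, 0.01% Tween20, 0.05 mM DTT, 5 nM fluorescent DNA substrate, 12.5 nM NS3h, 1 mM ATP. Duplicate two-fold dilutions spanned 1 mM to 0.78 µM. Data normalised to no-inhibitor and no-enzyme controls; IC50 from variable-slope Hill fit.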

[4] = Cytotoxicity against human HuH5.2 cells assessed as reduction in cell viability after 72 hrs by MTS assay; assay type: cell-based, Huh-5-2
In short: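 Huh 5-2 cells carrying the genotype 1b I389luc-ubi-neo/NS3-3'/5.1 replicon were seeded at 6 500 cells/well in medium without Geneticin one day ahead. Compounds (DMSO stock) were added as 1:5 four-step or 1:2 eight-step dilutions for 72 h at 37 °C.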

[5] = Inhibition of HCV NS3 helicase ATP hydrolysis activity in presence of poly(U) RNA; parameters: species or system Hepacivirus hominis
In short: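 ATPase run with RNA: 25 mM MOPS pH 6.5, 1.25 mM MgCl2, 15 µM poly(U), 6 nM NS3h, 5 µg/mL BSA, 0.001% Tween 20. Duplicate two-fold compound series from 1 mM to 0.78 µM; normalised to no-inhibitor and no-enzyme controls; IC50 from variable Hill-slope fit. A separate poly(U) titration gave K_RNA, fit assuming unchanged Vmax.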

[6] = Inhibition of DNA oligonucleotide binding to HCV NS3 helicase; parameters: species or system Hepacivirus hominis
In short: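 Compounds run in duplicate two-fold series from 1 mM to 0.78 µM; normalised to no-inhibitor and no-enzyme controls; IC50 by variable Hill-slope dose-response fit.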

[7] = system: Hepacivirus hominis; test: Selectivity ratio of inhibition of DNA oligonucleotide binding to HCV NS3 helicase to inhibition of HCV NS3 helicase ATP hydrolysis activity
[8] = system: Hepacivirus hominis; test: Inhibition of HCV NS3 helicase ATP hydrolysis activity at 1 mM in absence of poly(U) RNA
[9] = Binding affinity to HCV genotype 2A JFH1 protease domain truncated NS3 helicase by fluorescence assay; parameters: species or system Hepatitis C virus JFH-1
In short: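 Intrinsic tryptophan fluorescence titration (ex 280 nm, em 340 nm) of NS3h, the JFH1 genotype 2a NS3 helicase domain without protease, at 100 nM, with compound alone as reference. Intensities corrected for dilution and inner-filter effects, then globally fit to a quadratic binding equation for Kd.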

| Compound | EC50 [1] [µM] | Ratio CC50/EC50 [2] | IC50 [3] [µM] | CC50 at 72 h [4] [µM] | IC50 [5] [µM] | IC50 [6] [µM] | EC90 [1] [µM] | Selectivity ratio [7] | inhibition [8] | Kd [9] [µM] |
| --- | --- | --- | --- | --- | --- | --- | --- | --- | --- | --- |
| O=S(=O)(NCCCN1CCN(CCCNS(=O)(=O)c2ccc(-c3ccccc3)cc2)CC1)c1ccc(-c2ccccc2)cc1 | 1.2 | 3.9 | 630 | 4.9 |  |  |  |  |  |  |
| O=S(=O)(NCCCN1CCN(CCCNS(=O)(=O)c2ccc(Cl)cc2)CC1)c1ccc(Cl)cc1 | 13 to 13.8 | >13.2 - 14 | > 1000 | > 182 | > 1000 | > 1000 |  |  |  |  |
| O=S(=O)(NCCN1CCN(CCNS(=O)(=O)c2ccc3ccccc3c2)CC1)c1ccc2ccccc2c1 | 10.6 | >8.5 | 690 | > 90.5 |  |  |  |  |  |  |
| O=S(=O)(NCCCN1CCN(CCCNS(=O)(=O)c2ccc(C(F)(F)F)cc2)CC1)c1ccc(C(F)(F)F)cc1 | 6.5 | >25 | > 1000 | > 162 |  |  |  |  |  |  |
| CC(C)(C)c1ccc(S(=O)(=O)NCCCN2CCN(C(=O)CCNS(=O)(=O)c3ccc(C(C)(C)C)cc3)CC2)cc1 | 3.84 | 5.4 | > 1000 | 20.8 |  |  |  |  |  |  |
| CCOC(=O)c1ccc(S(=O)(=O)NCCCN2CCN(CCCNS(=O)(=O)c3ccc(C(=O)OCC)cc3)CC2)cc1 | 56.2 | >2.8 | > 1000 | > 160 |  |  |  |  |  |  |
| O=C(CCNS(=O)(=O)c1ccc(-c2ccccc2)cc1)N1CCN(CCCNS(=O)(=O)c2ccc(-c3ccccc3)cc2)CC1 | 3.03 | 22.1 | > 1000 | 66.9 |  |  |  |  |  |  |
| O=S(=O)(NCCCN1CCN(CCCNS(=O)(=O)c2ccc3ccccc3c2)CC1)c1ccc2ccccc2c1 | 4.9 | 10 | 460 | 49.9 |  |  |  |  |  |  |
| O=C(CCNS(=O)(=O)c1ccc(Cl)cc1)N1CCN(C(=O)CCNS(=O)(=O)c2ccc(Cl)cc2)CC1 |  |  | > 1000 | > 86.6 | > 1000 | > 1000 |  |  |  |  |
| O=S(=O)(NCCCN1CCN(CCCNS(=O)(=O)c2cccc3cccnc23)CC1)c1cccc2cccnc12 | 42.5 | >4 | > 1000 | > 172 |  |  | > 172 |  |  |  |
| CC(C)(C)c1ccc(S(=O)(=O)NCCCN2CCN(CCNS(=O)(=O)c3ccc(C(C)(C)C)cc3)CC2)cc1 | 1.7 | 3.1 | 170 | 5.21 |  |  |  |  |  |  |
| CC(C)(C)c1ccc(S(=O)(=O)NCCCN2CCN(CCCNS(=O)(=O)c3ccc(C(C)(C)C)cc3)CC2)cc1 | 8.7 | 11.2 | 310 | 97.2 | 590 | > 1000 | 42.9 |  |  |  |
| CC(C)(C)c1ccc(S(=O)(=O)NCCCN2CCN(CCCNS(=O)(=O)c3ccc(-c4ccccc4)cc3)CC2)cc1 | 1.3 | 3.7 | 90 | 4.78 | 21 | 200 | 3.05 | 10 | inactive | 0.57 |
| O=S(=O)(NCCCN1CCN(CCCNS(=O)(=O)c2ccc(-c3ccccc3)cc2)CC1)c1ccccc1 | 4 | 3.5 | > 1000 | 14 |  |  |  |  |  |  |
| CC(C)(C)c1ccc(S(=O)(=O)NCCCN2CCN(CCCNS(=O)(=O)c3ccc(C(F)(F)F)cc3)CC2)cc1 | 6.62 | 4.3 | > 1000 | 28.7 |  |  | 13.8 |  |  |  |
| O=C(CCNS(=O)(=O)c1ccc(Cl)cc1)N1CCN(CCCNS(=O)(=O)c2ccc(Cl)cc2)CC1 | 9.32 | 7.4 | > 1000 | 69.1 |  |  | 25.9 |  |  |  |
| CC(C)(C)c1ccc(S(=O)(=O)NCCCN2CCN(CCCNS(=O)(=O)c3ccc(Cl)cc3)CC2)cc1 | 2.21 | 4 | 310 | 8.77 |  |  | 4.96 |  |  |  |
| O=S(=O)(NCCCCN1CCN(CCCCNS(=O)(=O)c2ccc(Cl)cc2)CC1)c1ccc(Cl)cc1 | 66.7 | >2.5 | 790 | > 173 |  |  | 164 |  |  |  |
| O=C(O)c1ccc(S(=O)(=O)NCCCN2CCN(CCCNS(=O)(=O)c3ccc(C(=O)O)cc3)CC2)cc1 | > 176 |  | > 1000 | > 176 |  |  |  |  |  |  |

Reference: ChEMBL document CHEMBL4041513, “In silico identification, design and synthesis of novel piperazine-based antiviral agents targeting the hepatitis C virus helicase” (Eur J Med Chem, 2017)
